# Most compounds without a hit are left out; they make up all but 11% or so of the library.
# D1 allo mod – allosterically modulates the human D1 dopamine receptor; P21728; B-score at 10 µM; HEK293 D1, CRE-luciferase, dopamine EC30 potentiation; actives deviate in either direction; 58,000 tested, 5.9% active;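 active means luminescence count or its row- and column-corrected plate score outside the 99.7% band of the plate's sample wells, on either side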
# S1P1 ag-PAM – agonists and agonism potentiators of human S1P1 receptor; 56,000 tested, 0.57% active; P21453; AID 449; activation, % at 9.5 µM; S1P1 CRE-bla cells, forskolin, beta-lactamase FRET, potentiator mode; S1P1 agonist co-added at EC20, 2 nM; 100% = saturating reference agonist, 0% = basal;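 active means activation above a cutoff set at the mean activation of all tested compounds plus 3 SD, cut at about 54% in these data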;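 further: forskolin at 4 µM as EC80 and the EC20 agonist is SEW2871; 100% = SEW2871 at its EC100 plus forskolin at EC80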
# S1P3 ag – activates the human S1P3 receptor; 60,000 tested, 0.1% active; activation, % at 4.5 µM; AID 373; Q99500; S1P3 NFAT-BLA reporter cells, agonism, FRET ratio; relative to 1 µM S1P, basal subtracted;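 active means activation above the screen-wide mean plus 3 SD, cut at about 4.5% in these data, passing the limit was not always enough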
# Target sequence (Q99500 whole entry, looked up): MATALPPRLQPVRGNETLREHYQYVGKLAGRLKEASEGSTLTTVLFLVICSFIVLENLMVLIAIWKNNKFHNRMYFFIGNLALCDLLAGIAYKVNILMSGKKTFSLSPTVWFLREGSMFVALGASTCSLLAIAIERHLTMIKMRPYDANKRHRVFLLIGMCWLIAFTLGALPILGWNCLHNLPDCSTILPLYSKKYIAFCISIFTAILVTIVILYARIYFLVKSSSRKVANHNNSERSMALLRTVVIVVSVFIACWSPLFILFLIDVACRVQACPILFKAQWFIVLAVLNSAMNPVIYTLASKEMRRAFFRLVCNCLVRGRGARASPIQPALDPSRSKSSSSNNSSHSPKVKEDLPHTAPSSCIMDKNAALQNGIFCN
#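 Benchmarks: high control 1 µM S1P / System: stable CHO line with human S1P3, Gα16, NFAT-BLA reporter / Dosing: single compound concentration, 4.5 µM final / Timing: 4 h compound at 37 °C, 2 h substrate at RT / Measured by: FRET β-lactamase substrate fluorescence, excitation 405 nm, 460/535 nm emission ratio, background-subtracted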
# M1 antagonist – M1 muscarinic receptor (rat) antagonism; 64,000 tested, 3.4% active; P08482; CHO-M1 cells, Fluo-4 calcium, ACh EC80 antagonist mode; active compounds read low; AID 628; B-score at 10 µM;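 active means calcium fluorescence response, raw or row-and-column corrected B-score, differing from the plate sample mean either way at a set confidence level, mostly lower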
# M1 ag – M1 muscarinic receptor agonism | B-score at 10 µM | 64,000 tested, 3% active | CHO-M1 cells, Fluo-4 calcium fluorescence, agonist mode; active compounds read high | AID 626;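 active means fluorescence rise, raw or as B-score row- and column-corrected plate score, outside the 99.7% band of its plate's samples, either direction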
# * marks the source's active call; other numbers are inactive results; . = not tested or not shown.
SMILES,D1 allo mod,S1P1 ag-PAM,S1P3 ag,M1 antagonist,M1 ag
CCOC(=O)N1CCN(S(=O)(=O)c2cc(Br)cnc2N)CC1,-3.3*,-23,0,.,.
COc1ccc(OC)c(N2Cc3cc(C)c(C)cc3C2)c1,-0.92,-25,0,-0.33,-0.61
CCOc1ccc(OCc2ccc(C(=O)O)o2)cc1,-5.1*,-2,0,.,.
CCn1c(N2CCC(C)CC2)nc2c1c(=O)n(C)c(=O)n2C,0.66,6,-1,0.043,-0.26
COC(=O)C1CCN(C(=O)c2ccccc2Oc2ccccc2)CC1,3.5,-28,-1,0.09,0.58
COc1cccc(CSc2nc3sc(C)c(C)c3c(=O)n2Cc2ccco2)c1,-0.0025,.,.,0.27,2.9
COc1nc(C)ccc1-c1noc(-c2ccco2)n1,-1.3*,-5,1,.,.
CCCCCNC(=O)C(C#N)c1nc2ccccc2nc1N1CC(C)OC(C)C1 (centres undefined),.,8,-4,1.6,2.3
COc1ccccc1-c1nn2c(-c3ccccc3Cl)nnc2s1,0.52,.,-1,-0.57,-2*
CN1CCc2c(sc3c2c(=O)n(-c2ccccc2)c2nnc(SCc4ccccc4F)n32)C1,0.17,2,0,-0.026,-0.27
O=C(Cn1cnc2ccccc21)OCC(=O)N1CCCc2ccccc21,-0.16,1,-2,-0.2,-2.4*
C=CCn1c(SCC(=C)C)nc2c1c(=O)[nH]c(=O)n2C,6.6*,-26,-1,0.088,-0.57
Cc1ccc(C(=O)Nc2ccc(Cl)cn2)cc1,-4.1*,10,0,0.093,-0.44
CC1(C)CC(=O)C(C=Nc2ccc3[nH]ncc3c2)=C(O)C1,-1.2,99*,-2,-0.61,0.25
COc1ccc(OC)c(C2C(C(C)=O)=C(O)C(=O)N2c2ccc(F)cc2)c1 (centres undefined),-1.7,14,-1,.,.
CCN(C1CCCCC1)S(=O)(=O)c1ccc(S(=O)(=O)NCCc2ccncc2)cc1,-0.11,2,1,0.43,0.85
COc1cc(OC)cc(C(=O)Nc2ccccc2N2CCOCC2)c1,2.2,8,2,-0.14,6.5*
COc1ccc(OC)c(C(C)NC(=O)c2ccco2)c1 (centres undefined),-0.24,.,0,0.58,-0.55
CC1CCCCN1CCNC(=O)c1ccc2c(=O)n(CCc3ccccc3)c(=O)[nH]c2c1 (centres undefined),-3.7*,.,.,-0.85,-1.4
CCOc1ccc(NC(=O)CN(C)c2nnnn2-c2ccccc2)cc1OCC,.,.,.,1.1,-1.1
CCOC(=O)C1CCCN(C/C(O)=C(\C#N)c2nc(-c3ccccc3)cs2)C1 (centres undefined),-0.13,6,0,-0.21,11*
c1ccc(Cn2nnc3c(Nc4ccc5c(c4)OCO5)nc(C4CC4)nc32)cc1,1.2,39,-1,0.53,0.35
C=CCn1cc(C(=O)NCCCOC)c(=O)c2cc(S(=O)(=O)N3CCC(C)CC3)ccc21,4.1*,-4,-1,0.18,-0.15
COCCCNC(=O)c1cn(Cc2c(F)cccc2Cl)nn1,-3.9*,1,0,0.092,0.28
CCc1ccc2nc(N3CCN(C)CC3)c(C#N)cc2c1,-4.9*,-6,0,0.063,-0.13
SMILES,D1 allo mod,S1P1 ag-PAM,S1P3 ag,M1 antagonist,M1 ag
Clc1ccccc1C1=Nn2c(nnc2-c2ccncc2)SC1,1.1,75*,-1,-0.0042,0.98
O=C(CSc1ncnc2ccccc12)Nc1ccc(N2CCOCC2)cc1,0.024,-23,2,-0.12,-0.14
CCC(C)c1ccc2oc(-c3ccc(NC(=O)c4ncn[nH]4)cc3)nc2c1 (centres undefined),-0.86,98*,16*,-0.49,0.53
COc1ccc(Cn2nnnc2C(c2cccs2)N2CCOCC2)cc1 (centres undefined),-1.2,4,0,2.3*,-0.0052
CCn1c(SCC(=O)NCc2cccs2)nnc1-c1cccs1,-1.5,.,-1,0.13,0.23
Cc1ccccc1-n1c(SCc2c(C)noc2C)nnc1-c1c[nH]c2ccccc12,-6.2*,-32,0,1.6,-0.98
Clc1ccc(-c2nnc(NC3=NCCCCC3)o2)cc1,-5.8*,-6,0,-1.1,-0.082
CCOC(=O)N1CCC(NC(=O)c2ccc3c(c2)sc2nc(-c4cccc(OC)c4)cn23)CC1,-2.6*,-20,-1,-1.2,1.5
c1ccc(-c2nc(NCc3cccnc3)c3oc4ccccc4c3n2)cc1,-0.91,-8,-2,1.3,0.3
Cc1oc(-c2ccc3c(c2)OCCO3)cc1C(=O)O,-6.2*,26,0,0.23,-1.5
CCOC(=O)Cc1c(C)c2ccc(N(CC)CC)cc2oc1=O,-0.53,-25,3,0.88,-0.47
COc1ccc(-c2csc(N3CCOCC3)n2)cc1OC,13*,-9,-1,0.047,0.58
CCc1ccc2oc(-c3cc(N=Cc4cccc(OC)c4O)ccc3O)nc2c1,-5.6*,-2,-1,0.19,-0.041
NC(=O)CSc1nnc(-c2cccnc2)n1CCc1ccccc1,0.2,-16,-1,0.025,0.072
CCn1ncc(C2=NOC(C(=O)Nc3c(C)n(C)n(-c4ccccc4)c3=O)C2)c1C (centres undefined),0.38,-11,1,0.35,-0.28
CCOC(=O)c1[nH]c2ccc(OC)cc2c1NC(C)=O,-0.25,14,-1,-0.39,0.75
CC(=O)Nc1c(C(=O)c2ccccc2)oc2ccccc12,6*,-16,-1,0.0064,0.038
O=C1C2ON(c3ccccc3)C(c3ccncc3)C2C(=O)N1c1ccccc1 (centres undefined),.,-1,-3,0.72,-0.81
O=S(=O)(CCn1cccc1)CCn1cccc1,0.14,.,.,2.2*,-0.52
CCc1nc(NCCN2CCOCC2)c2oc3ccccc3c2n1,3.2*,-30,0,-0.32,-0.056
Cc1ccc2c(C)nc(NC3=NCN(CCc4ccccc4)CN3)nc2c1,-2.2,-10,-1,-13*,0.57
O=C(Cc1ccc(S(=O)(=O)N2CCOCC2)s1)NCC1CCCCC1,-7*,13,1,0.19,-1.2
Cc1cccn2c(=O)c3cc(C(=O)N4CCc5ccccc54)n(C)c3nc12,0.2,-25,0,-1.3,-0.49
CC1CCN(CC(O)COc2ccc(F)cc2)CC1 (centres undefined),-5.6*,-23,0,-0.46,-0.053
COc1ccc(NC(=O)Cn2c(=O)sc3ccccc32)c(OC)c1,0.67,25,-1,-0.38,-0.039
CCNC(=O)CC1C(=O)N(c2ccccc2)C(=O)N1Cc1ccc(OC)cc1 (centres undefined),0.0012,.,.,0.12,-0.76
CCOC(=O)c1c(-c2ccccc2)csc1NC(=O)CSc1nnnn1C,0.38,-30,0,-0.62,3.2*
CCCn1c(CNc2ccc(Br)cc2)nc2ccccc21,0.18,54,-1,-1.5,-1.7
Cc1ccc(-c2nc(CS(=O)CC(=O)NC3CCC(C)CC3)c(C)o2)cc1 (centres undefined),0.096,-3,-1,0.28,-1.3
